Measurements published in ChEMBL document CHEMBL4138104, “Indole carboxylic acid esters of melampomagnolide B are potent anticancer agents against both hematological and solid tumor cells” (Eur J Med Chem, 2017).

Assays:
Format in all cases: functional
[1] = tested on: SR; experiment: Growth inhibition of human SR cells incubated for 48 hrs by sulforhodamine B assay
Procedure, shortened: (§1)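 NCI-60 screen run at NCI. Cells grown in RPMI medium with 5% FBS and 2 mM L-glutamine, plated at 5,000–40,000 cells/well, and preincubated 24 h at 37 °C. Time-zero plates were TCA-fixed. Compounds came from DMSO stocks and were tested at five concentrations from 10^-4 to 10^-8 M for 48 h. Cells were then TCA-fixed, stained with 0.4% SRB, and OD read at 515 nm. GI50 is the concentration giving a 50% reduction in net protein increase versus control.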

[2] = tested on: EKVX; experiment: Growth inhibition of human EKVX cells incubated for 48 hrs by sulforhodamine B assay
Procedure, shortened: (§2)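 NCI-60 screen. Compounds were dosed at five concentrations spanning 10^-4 to 10^-8 M for 48 h at 37 °C. Cells were TCA-fixed, stained with 0.4% SRB and read at 515 nm against time-zero and vehicle controls. GI50 is the concentration giving a 50% reduction in net protein increase.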

[3] = tested on: HOP-62; experiment: Growth inhibition of human HOP62 cells incubated for 48 hrs by sulforhodamine B assay; details: HOP-62, 48 h; procedure, shortened: as §2
[4] = tested on: COLO 205; experiment: Growth inhibition of human COLO205 cells incubated for 48 hrs by sulforhodamine B assay; details: COLO 205, 48 h; procedure, shortened: as §2
[5] = tested on: SNB-75; experiment: Growth inhibition of human SNB75 cells incubated for 48 hrs by sulforhodamine B assay; details: SNB-75, 48 h; procedure, shortened: as §1
[6] = tested on: M14; experiment: Growth inhibition of human M14 cells incubated for 48 hrs by sulforhodamine B assay; details: M14, 48 h; procedure, shortened: as §2
[7] = tested on: MDA-MB-435; experiment: Growth inhibition of human MDA-MB-435 cells incubated for 48 hrs by sulforhodamine B assay; details: MDA-MB-435, 48 h; procedure, shortened: as §2
[8] = tested on: SK-MEL-2; experiment: Growth inhibition of human SK-MEL-2 cells incubated for 48 hrs by sulforhodamine B assay; details: SK-MEL-2, 48 h; procedure, shortened: as §2
[9] = tested on: SK-MEL-5; experiment: Growth inhibition of human SK-MEL-5 cells incubated for 48 hrs by sulforhodamine B assay; details: SK-MEL-5, 48 h; procedure, shortened: as §2
[10] = tested on: IGROV-1; experiment: Growth inhibition of human IGROV1 cells incubated for 48 hrs by sulforhodamine B assay; details: IGROV-1, 48 h; procedure, shortened: as §2
[11] = tested on: OVCAR-3; experiment: Growth inhibition of human OVCAR3 cells incubated for 48 hrs by sulforhodamine B assay; details: OVCAR-3, 48 h; procedure, shortened: as §2
[12] = tested on: OVCAR-4; experiment: Growth inhibition of human OVCAR4 cells incubated for 48 hrs by sulforhodamine B assay; details: OVCAR-4, 48 h; procedure, shortened: as §2
[13] = tested on: SK-OV-3; experiment: Growth inhibition of human SKOV3 cells incubated for 48 hrs by sulforhodamine B assay; details: SK-OV-3, 48 h; procedure, shortened: as §2
[14] = tested on: 786-0; experiment: Growth inhibition of human 786-0 cells incubated for 48 hrs by sulforhodamine B assay; details: 786-0, 48 h; procedure, shortened: as §2
[15] = tested on: TK-10; experiment: Growth inhibition of human TK10 cells incubated for 48 hrs by sulforhodamine B assay; details: TK-10, 48 h; procedure, shortened: as §1
[16] = tested on: PC-3; experiment: Growth inhibition of human PC3 cells incubated for 48 hrs by sulforhodamine B assay; details: PC-3, 48 h; procedure, shortened: as §2
[17] = tested on: DU-145; experiment: Growth inhibition of human DU145 cells incubated for 48 hrs by sulforhodamine B assay; details: DU-145, 48 h; procedure, shortened: as §2
[18] = tested on: MDA-MB-231; experiment: Growth inhibition of human MDA-MB-231/ATCC cells incubated for 48 hrs by sulforhodamine B assay; details: MDA-MB-231, 48 h; procedure, shortened: as §2
[19] = tested on: Hs-578T; experiment: Growth inhibition of human Hs 578T cells incubated for 48 hrs by sulforhodamine B assay; procedure, shortened: as §2
[20] = tested on: BT-549; experiment: Growth inhibition of human BT549 cells incubated for 48 hrs by sulforhodamine B assay; details: BT-549, 48 h; procedure, shortened: as §2
[21] = tested on: T47D; experiment: Growth inhibition of human T47D cells incubated for 48 hrs by sulforhodamine B assay; procedure, shortened: as §1
[22] = tested on: MDA-MB-468; experiment: Growth inhibition of human MDA-MB-468 cells incubated for 48 hrs by sulforhodamine B assay; details: MDA-MB-468, 48 h; procedure, shortened: as §2
[23] = Potency index, ratio of melampomagnolide-B EC50 to compound EC50 for human M9-ENL1 cells
Procedure, shortened: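 M9-ENL1 AML cells, derived by MLL-ENL transduction of human blood cells, were plated at 10^6 cells/mL in alpha-MEM with 5% human plasma, 20% FBS, SCF, IL-3, IL-7 and FLT3 ligand. Exposure was 24 h. Non-apoptotic (Annexin V/7-AAD double-negative) fraction was normalized to vehicle, in triplicate, to give EC50. PTL and MMB were run as reference controls.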

[24] = tested on: ACHN; experiment: Growth inhibition of human ACHN cells incubated for 48 hrs by sulforhodamine B assay; procedure, shortened: as §2
[25] = tested on: CAKI-1; experiment: Growth inhibition of human Caki1 cells incubated for 48 hrs by sulforhodamine B assay; details: CAKI-1, 48 h; procedure, shortened: as §2

| SMILES | GI50 [1] | GI50 [2] | GI50 [3] | GI50 [4] | GI50 [5] | GI50 [6] | GI50 [7] | GI50 [8] | GI50 [9] | GI50 [10] | GI50 [11] | GI50 [12] | GI50 [13] | GI50 [14] | GI50 [15] | GI50 [16] | GI50 [17] | GI50 [18] | GI50 [19] | GI50 [21] | other results |
| --- | --- | --- | --- | --- | --- | --- | --- | --- | --- | --- | --- | --- | --- | --- | --- | --- | --- | --- | --- | --- | --- |
| C=C1C(=O)O[C@@H]2[C@H]3O[C@]3(C)CC/C=C(/COC(=O)CCCc3c[nH]c4ccccc34)CC[C@@H]12 | 1730 nM | 2020 nM | 6540 nM | 1860 nM | 12600 nM | 1660 nM | 1730 nM | 1960 nM | 1740 nM | 1630 nM | 1530 nM | 1660 nM | 17.3 µM | 1600 nM | 1640 nM | 1920 nM | 1670 nM | 1780 nM | 3190 nM | 2170 nM | GI50 [20]: 1370 nM; GI50 [22]: 1760 nM; Ratio IC50 [23]: 2 - 20 |
| C=C1C(=O)O[C@@H]2[C@H]3O[C@]3(C)CC/C=C(/COC(=O)c3cc4ccccc4s3)CC[C@@H]12 | 520 nM | 1690 nM | 1810 nM | 1710 nM | 3520 nM | 1750 nM | 1330 nM | 1750 nM | 1750 nM | 1760 nM | 440 nM | 2080 nM | 13.9 µM | 1520 nM | 1550 nM | 1830 nM | 1050 nM | 1970 nM | 2890 nM | 1470 nM | GI50 [24]: 1500 nM; GI50 [25]: 1460 nM; GI50 [22]: 1630 nM; Ratio IC50 [23]: 2 - 20 |
| C=C1C(=O)O[C@@H]2[C@H]3O[C@]3(C)CC/C=C(/COC(=O)c3c[nH]c4ccccc34)CC[C@@H]12 | 280 nM | 310 nM | 820 nM | 240 nM | 200 nM | 220 nM | 240 nM | 230 nM | 200 nM | 250 nM | 200 nM | 250 nM | 2.24 µM | 320 nM | 280 nM | 380 nM | 380 nM | 190 nM | 610 nM | 400 nM | GI50 [24]: 210 nM; GI50 [20]: 170 nM; GI50 [22]: 190 nM; Ratio IC50 [23]: 2 - 20 |
| C=C1C(=O)O[C@@H]2[C@H]3O[C@]3(C)CC/C=C(/COC(=O)c3cc4ccccc4o3)CC[C@@H]12 | 1150 nM | 2020 nM | 2480 nM | 1550 nM | 1340 nM | 1430 nM | 1430 nM | 1770 nM | 1520 nM | 1390 nM | 480 nM | 1560 nM | 16.7 µM | 1810 nM | 3010 nM | 1760 nM | 1180 nM | 1640 nM | 2910 nM | 1350 nM | GI50 [24]: 1440 nM; GI50 [20]: 1480 nM; GI50 [22]: 1500 nM; Ratio IC50 [23]: 2 - 20 |
| C=C1C(=O)O[C@@H]2[C@H]3O[C@]3(C)CC/C=C(/COC(=O)c3cn(C)c4ccccc34)CC[C@@H]12 | 340 nM | 960 nM | 1810 nM | 1240 nM | 1090 nM | 1410 nM | 1350 nM | 1380 nM | 1420 nM | 690 nM | 380 nM | 1140 nM | 4.33 µM | 1460 nM | 1100 nM | 1470 nM | 1010 nM | 1050 nM | 2390 nM | 1190 nM | GI50 [24]: 820 nM; GI50 [20]: 510 nM; GI50 [22]: 440 nM; Ratio IC50 [23]: 2 - 20 |
